Source: publication PMC7175782 (Bioconjugate chemistry, 2018)

System: TAR RNA
Assay: Direct binding of ligands to TAR by ESI-MS under nondenaturing conditions
Design: species or system HIV-1
Details: 1 μM TAR, 10 μM ligand (1:10), 150 mM ammonium acetate
How it was run: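 Nondenaturing ESI-MS of HIV-1 TAR RNA (1 μM) mixed with test compound (10 μM, 1:10 molar ratio) in 150 mM ammonium acetate. Species assigned from monoisotopic masses. Free and bound RNA were quantified from relative abundances, expressed as percentages and compared to assess binding.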

| Structure (SMILES) | binding stoichiometry of TAR complexes (ligand:TAR) |
| --- | --- |
| CC(NC(=O)C(N)CCCN)C(=O)Nc1ccc2c(c1)C(=O)c1ccc(NC(=O)C(C)NC(=O)C(N)CCCN)cc1C2=O.O=C(O)C(F)(F)F.O=C(O)C(F)(F)F.O=C(O)C(F)(F)F.O=C(O)C(F)(F)F [D-4g, N,N ′-(1,1′-(9,10-Dioxo-9,10-dihydroanthracene-2,6-diyl)-bis(azanediyl)bis(1-oxo-propane-2,1-diyl))bis(2,5-diaminopentanamide)-tetra-trifluoroacetate] | up to 3 equiv of ligand |
| C[C@H](NC(=O)C(N)CCCCN)C(=O)Nc1ccc2c(c1)C(=O)c1ccc(NC(=O)[C@H](C)NC(=O)C(N)CCCCN)cc1C2=O.O=C(O)C(F)(F)F.O=C(O)C(F)(F)F.O=C(O)C(F)(F)F.O=C(O)C(F)(F)F (stereo partly drawn) [D-4h, N,N′-(2S,2′S)-1,1′-(9,10-Dioxo-9,10-dihydro-anthracene-2,6-diyl)bis(azanediyl)-bis(1-oxopropane-2,1-diyl)bis(2,6-diaminohexanamide)-tetra-trifluoroacetate] | up to 4 equiv of ligand |
